Compound activity from PubChem.
PolyA inhibitor – yeast polyadenylation inhibition; S. cerevisiae SKY197-pL101 polyadenylation reporter, beta-gal luminescence; efflux-impaired pdr1/pdr3 knockout yeast; score 100 = 6 SD above DMSO; activity score, % at 12 µM; 300,000 tested, 0.02% active; AID 1875;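 active means lowest replicate activity score at least 50, where 100 means six control SD above control mean; inconclusive means lowest score under 50 but half or more replicates reach 50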;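 further: yeast exposed to compound for 9 h at 30 °C; higher score means more reporter readthrough which indicates perturbed polyadenylation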
NLRP3 yeast inh – blocks the NALP3 inflammasome reconstituted in yeast | AID 2825 | Yeast reconstituted NLRP3/ASC/caspase-1, beta-gal luminescence, 24 h | inhibition, % at 10 µM | 330,000 tested, 0.39% active;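 active means inhibition of 50% or more; inactive means inhibition below 50%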
NALP1 yeast inh – blocks the NALP1 inflammasome reconstituted in yeast | S. cerevisiae NALP1/ASC/caspase-1 growth, X-gal OD620, 72 h | inhibition, % at 10 µM | 280,000 tested, 0.61% active | AID 2071; in the data active means inhibition mostly above about 24%, no sharp cut-off; inactive means mostly below about 32%
Calb FLC – C. albicans growth modulation with fluconazole. C. albicans CaCi-2 (fluconazole-resistant clinical isolate) + fluconazole, Alamar Blue growth, 48 h. growth inhibition, % (test concentration not listed). 300,000 tested, 0.57% active. AID 1979;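 active means growth inhibition above about 58% in most replicates, limit read from the data, passing the limit was not always enough; inconclusive means exactly half the replicates above a set limit; inactive means most replicates below a set limit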;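 further: all wells also contain fluconazole at 8 µg/ml as a sub-toxic cotreatment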
Lmaj promast – Leishmania major promastigote growth inhibition; Leishmania major promastigotes, resazurin fluorescence viability; 200,000 tested, 9% active; inhibition, % at 10 µM; AID 1063; in the data active means inhibition above about 50%;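 further: promastigotes grown with compound for 44 hours at 28 °C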
T cruzi inh – blocks replication of Trypanosoma cruzi. 300,000 tested, 1.4% active. inhibition, % (concentration not given with the values). T. cruzi beta-gal in NIH3T3, luminescence, 90 h. AID 1885;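 active means mean inhibition across valid replicates above about 55%, limit read from the data; inconclusive means mean below that limit but half or more replicates reach it; inactive means mean below it, under half of replicates reach it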;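 further: signal also drops with host cell toxicity which is not excluded here; higher percent means less beta-gal luminescence so fewer parasites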
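Assay system: NIH/3T3 host cells with β-galactosidase reporter T. cruzi; input: 5,000 host fibroblasts per well; compound: single 50 nL compound addition per well in DMSO; timing: ≥90 h infection period, 3 h prior cell attachment; measured by: GalScreen β-gal luminescence, detergent lysis, 60 min; evaluation: percent inhibition of parasite-derived β-gal signal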
Large screens that a line does not name were inactive. Shown is part of a subset that was picked to be rich in hits.

CSc1cccc(NC(=O)C(C)C)c1	none
COc1cc(/C=N/NC(=O)CC#N)cc(Br)c1O	none
CCOC(=O)Cc1ccc(NCc2ccc(Cl)cc2)cc1	Lmaj promast 100, T cruzi inh 56
CC(C)(C)NCc1cccn1-c1sc2c(c1C#N)CCCC2	Lmaj promast 78.4
Cc1nc2ccccc2c(=O)n1-c1ccc(NS(=O)(=O)c2cc(F)ccc2F)cc1	none (no result: NALP1 yeast inh, Lmaj promast)
CCOC(=O)c1ccc(S(=O)(=O)Nc2ccc3cn[nH]c3c2)cc1	Lmaj promast 68
O=c1c2ccccc2sn1-c1ccc(S(=O)(=O)N2CCCC2)cc1	T cruzi inh 62.6
Cn1c(=O)c2c(nc(NN=C3CCCCC3)n2C)n(C)c1=O	none
Cc1cc(S(=O)(=O)NCC(C)C)ccc1OCC(=O)NCC1CCCO1 (configuration not stated)	Lmaj promast 59
Cc1ccc2c(CN3CCN(Cc4ccc5c(c4)OCO5)CC3)cc(=O)oc2c1C	Lmaj promast 73.4
CC(=O)CC1(OC(C)=O)C(=O)N(C)c2ccccc21 (configuration not stated)	Lmaj promast 97
Cc1ccc(CSCC(=O)N(CCC(C)C)c2c(N)n(Cc3ccccc3)c(=O)[nH]c2=O)cc1	none (no result: NALP1 yeast inh, Lmaj promast)
CCOc1ccc(CCNC(=O)C2CCC(=O)N2C2CCCCC2)cc1OCC (configuration not stated)	none
COc1ccc(-n2c(N)c(C(=O)Nc3c(C)n(C)n(-c4ccccc4)c3=O)c3nc4ccccc4nc32)cc1	none (no result: Lmaj promast)
COc1ccccc1NC(=O)Nc1ccc(Cc2ccncc2)cc1	none
CCOc1ccc(-c2cn(-c3ccc(OC)cc3)c(SC)n2)cc1	Lmaj promast 51
O=C(NCc1cccc(C(F)(F)F)c1)C1CC(c2ccccc2[N+](=O)[O-])=NO1 (configuration not stated)	none
Cc1ccc(S(=O)(=O)/N=C2\C(=O)c3ccccc3C([O-])=C2n2cc[n+](CCC(C)C)c2)cc1	Lmaj promast 88.5
NNc1nc2c(Cl)ccc(Cl)c2s1	Lmaj promast 97.6
CC1(C)CC(=O)c2sc(NC(=O)CCS(=O)(=O)c3ccccc3)nc2C1	Lmaj promast 78
CCCCn1c(SCC(=O)c2ccc(O)cc2O)nc2cc(S(N)(=O)=O)ccc21	none (no result: Lmaj promast)
Nc1nc(Nc2ccccc2)nc2c1ncn2[C@@H]1O[C@H](CO)[C@@H](O)[C@H]1O	none (no result: NALP1 yeast inh, Lmaj promast)
COc1cccc(C2C(C(C)=O)=C(O)C(=O)N2CCc2c[nH]c3ccccc23)c1 (configuration not stated)	none
O=C(Nc1ccc(Cl)cc1)C1CCCCN1S(=O)(=O)c1ccccc1 (configuration not stated)	none (no result: PolyA inhibitor, NALP1 yeast inh, Calb FLC, Lmaj promast, T cruzi inh)
Nc1nc(SCC(=O)Nc2ccccc2)nc2nc3c(cc12)CCCC3	Lmaj promast 66
O=C(Nc1cccc(S(=O)(=O)N2CCOCC2)c1)c1cn(-c2ccccc2)nc1-c1ccc(F)cc1	Lmaj promast 99.5, T cruzi inh 57.2
CC(C)c1ccc(NC(=O)Cn2cccc2C2=NC(c3ccccc3)CO2)cc1 (configuration not stated)	Lmaj promast 87
O=C(Cn1cc2c(n1)CCCC2)NC1CCN(Cc2ccccc2)CC1	Lmaj promast 72
Cn1c(NCCCN2CCOCC2)nc2c1c(=O)n(Cc1ccc(Cl)cc1Cl)c(=O)n2C	Lmaj promast 90
COc1cccc(CN2CC(C(=O)NCc3cnn(C)c3)CCC2=O)c1 (configuration not stated)	none (no result: Lmaj promast)
COC(=O)C1=CN(Cc2ccc(F)cc2)C=C(C(=O)OC)C1c1cc(OC)c(OC)c(OC)c1	none (no result: Lmaj promast)
CC(=O)/C(=C/N(C)C)C(=O)Nc1ccc(Cl)cc1Cl	none
Cc1nc([N+](=O)[O-])c(Sc2nc3ccc([N+](=O)[O-])cc3[nH]2)n1Cc1ccccc1	Lmaj promast 54
Cc1ccc2c(c1)N(CC(=O)NC1CCCC1)C(=O)c1cccnc1O2	none (no result: Lmaj promast)
